# Source: PubChem
# PGC1a acetyl inh: inhibitors of PGC1a acetylation signal, primary screen, cell-based, U2OS, AlphaScreen, inhibitor mode; AlphaScreen anti-acetyl-lysine; with virally co-expressed GCN5 acetyltransferase; inhibition, % at 15.6 µM; hit rate 0.17% among 350,000; AID 651687, 2012;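 active = every replicate shows inhibition of at least 40%; inconclusive = mean inhibition at least 40% but some replicate below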;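 note: 0% = neutral control wells and 100% = positive control wells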
# SIRT5 block: SIRT5 desuccinylase inhibitors, primary screen, biochemical, fluorescence imaging, single point, set 5; inhibition, % at 15 µM; hit rate 1.1% among 330,000; Purified SirT5, succinyl-peptide AMC, trypsin-coupled fluorescence; AID 652115, 2013; NAD-dependent protein deacylase sirtuin-5, mitochondrial (Homo sapiens), Q9NXA8; in the data active = inhibition above about 15%; inconclusive = no clear call, values can overlap the other calls
# Target sequence (Q9NXA8 whole entry, looked up): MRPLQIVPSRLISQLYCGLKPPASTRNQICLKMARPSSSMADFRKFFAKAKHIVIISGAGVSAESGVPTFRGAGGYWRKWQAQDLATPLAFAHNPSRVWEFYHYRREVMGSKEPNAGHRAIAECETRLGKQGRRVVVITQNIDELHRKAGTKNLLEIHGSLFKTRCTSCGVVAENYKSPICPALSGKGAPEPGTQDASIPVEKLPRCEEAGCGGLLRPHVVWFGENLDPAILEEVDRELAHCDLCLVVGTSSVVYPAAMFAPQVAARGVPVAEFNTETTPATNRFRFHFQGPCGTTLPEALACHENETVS
# S100A4 MyoIIA: inhibitors of S100A4-myosin IIA peptide binding, primary screen, biochemical, fluorescence polarization, TAMRA-MyoIIA peptide. hit rate 0.14% among 360,000. inhibition, % at 10.7 µM. Protein S100-A4 (Homo sapiens), P26447;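 active = mean inhibition of at least 70% across replicates, with every replicate also reaching that level; inconclusive = mean inhibition reaches 70% but some replicates fall short; inactive = mean inhibition below 70%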
# Target sequence (P26447 whole entry, looked up): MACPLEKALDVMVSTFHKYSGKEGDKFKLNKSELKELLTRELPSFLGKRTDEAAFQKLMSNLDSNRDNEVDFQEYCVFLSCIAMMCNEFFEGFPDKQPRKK
#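 Material: S100A4 monomer (human). Medium: Calcium-containing HEPES buffer, pH 7.2. Probe or stimulus: labelled myosin peptide probe, 5 nM. Compound dosing: one concentration per compound. Timing: polarization read 5 min after assay mix addition, stable 5–60 min. Benchmarks: DMSO as neutral control, TFP as positive control.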
# DENV2 CPE: inhibitors of DENV2 cytopathic effect, primary screen, cell-based, plate reader, single concentration | DENV2-infected cells, cytopathic effect rescue | CPE inhibition, % at 9.99 µM | hit rate 1.7% among 350,000; in the data active = CPE inhibition above about 20%, passing the limit was not always enough; inconclusive = no clear call, values can overlap the other calls; tested in BHK-21 cells;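 note: 0% = median of neutral control wells and 100% = median of positive control wells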
# C2C12 statin: suppressors of statin myotoxicity in C2C12 myotubes, primary screen, cell-based, single point, plate reader; C2C12 myotubes + simvastatin, ATP luminescence, 48 h; scaled: DMSO 0, geranylgeraniol control 100; rescue of ATP level, % at 7.49 µM; hit rate 0.78% among 330,000; AID 602340, 2012;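 active = mean ATP rescue above about 67%, or every replicate alone reaching that limit, limit read from the data, passing the limit was not always enough; inconclusive = no clear call, values can overlap the other calls; inactive = mean under the limit and some replicate under it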;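 note: myotubes were challenged with 10 µM simvastatin during compound exposure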
# * = called active by the depositor; ? = inconclusive; nt = not tested or not shown. Only some compounds are listed: those with a hit (about 2.9% of all), similar ones and a draw of the others.
SMILES,PGC1a acetyl inh,SIRT5 block,S100A4 MyoIIA,DENV2 CPE,C2C12 statin
C[C@H](NC(=O)C[C@@H]1C[C@H]2c3cc(NS(=O)(=O)c4ccc(F)cc4)ccc3O[C@H]2[C@H](CO)O1)c1ccccc1,-1.3,0.6,-2.6,-2.0,-13.2
C[C@@H]1CN([C@H](C)CO)C(=O)c2cc(C3=CCCCC3)cnc2O[C@@H]1CN(C)C(=O)Nc1ccc(F)cc1,nt,0.2,5.5,33.7*,?
Cc1ccc(S(=O)(=O)Nc2ccc3c(c2)CC(=O)N([C@@H](C)CO)C[C@@H](C)[C@H](CN(C)Cc2ccc(Cl)c(Cl)c2)O3)cc1,-7.5,1.9,4.3,18.9,73.9*
Nc1ccc(S(=O)(=O)c2ccc(N)c(N)c2)cc1,0.7,2.9,-4.1,-0.1,nt
C[C@@H]1CN([C@@H](C)CO)C(=O)c2cc(-c3ccncc3)cnc2O[C@@H]1CN(C)C(=O)c1ccncc1,-1.8,-1.0,-30.0,-1.1,25.9
COC(=O)[C@H]1[C@H](CO)[C@H]2Cn3c(ccc(C4=CCCC4)c3=O)[C@H]2N1CC1CCOCC1,nt,-0.6,-13.7,70.8*,-5.8
C[C@@H]1CN([C@H](C)CO)C(=O)Cc2cc(NC(=O)Nc3ccc4c(c3)OCO4)ccc2O[C@H]1CN(C)Cc1ccc2c(c1)OCO2,-17.0,-3.2,1.9,-12.0,-5.5
COc1ccc(Br)c2oc(SC)cc(=O)c12,nt,nt,-1.9,81.9*,19.6
COc1ccc(S(=O)(=O)Nc2ccc3c(c2)C(=O)N([C@@H](C)CO)C[C@@H](C)[C@@H](CN(C)S(=O)(=O)c2ccc(OC)cc2)OCCCC[C@H](C)O3)cc1,-15.2,nt,nt,-6.5,nt
C/C=C/[C@@H](CC(=O)N1Cc2ccccc2C[C@H]1CO)[Si](C)(C)c1ccc(OC)cc1,-24.5,-7.0,0.4,39.4*,nt
CC(C)CC#Cc1ccc2c(c1)O[C@@H](CN(C)C(=O)c1cccc(F)c1)[C@@H](C)CN([C@@H](C)CO)S2(=O)=O,-14.8,4.6,-7.6,10.2,16.5
CCOc1ncccc1C(=O)OCc1ccc(C(=O)OC)cc1,nt,-2.1,-2.1,5.3,nt
Cc1ccccc1NC(=O)c1ccc(C)c(S(=O)(=O)NCc2cccnc2)c1,-4.6,-2.7,-1.2,5.5,0.4
C[C@H](CO)N1C[C@H](C)[C@@H](CN(C)C(=O)Nc2ccc(F)cc2)Oc2cc(-c3ccc(F)cc3)ccc2S1(=O)=O,-1.7,nt,nt,nt,-3.8
O=S(=O)(c1cccc(F)c1)N1CC[C@@H]2[C@H]1c1cc(-c3cccc(F)c3)ccc1N[C@@H]2CO,-18.0,nt,nt,51.6*,3.6
C[C@@H]1CCCCO[C@@H](CN(C)Cc2ccc(C(=O)O)cc2)[C@H](C)CN([C@@H](C)CO)C(=O)c2cc(NC(=O)CCCN(C)C)ccc2O1,6.0,-0.7,1.1,38.4*,nt
COc1ccc(S(=O)(=O)N(C)C[C@@H]2Oc3ccc(NC(=O)Nc4ccc5c(c4)OCO5)cc3CC(=O)N([C@@H](C)CO)C[C@H]2C)cc1,3.5,8.5,-16.5,31.0*,6.7
CN1CCN(C2CN(Cc3cn(Cc4cccc(Cl)c4)nn3)S(=O)(=O)C2)CC1 (centres undefined),nt,-3.9,2.4,-5.7,nt
COc1ccc2c3c([nH]c2c1)[C@@H](CO)N(C(=O)Nc1ccc(F)cc1)CC31CCN(C(=O)Nc2ccccc2)CC1,-6.4,nt,nt,9.7,nt
O=C(C[C@@H]1C=C[C@H](NC(=O)CCN2CCCCC2)[C@@H](CO)O1)Nc1nccs1,10.1,2.7,1.7,2.3,-4.0
Cc1ccc(C(=O)Nc2ccc(N3CCN(C)CC3)cc2)cc1C,nt,-1.4,-4.2,26.8*,-1.6
Cc1noc(C)c1NC(=O)N(C)C[C@H]1Oc2c(NC(=O)C3CC3)cccc2C(=O)N([C@H](C)CO)C[C@H]1C,2.0,-0.1,1.7,24.4*,-4.6
CNC[C@H]1Oc2ccc(NC(=O)Nc3ccc(F)cc3)cc2C(=O)N([C@@H](C)CO)C[C@H]1C,-11.1,1.4,-4.4,2.9,-2.6
Cc1cc(C)c(OCCCNC2CCCC2)c(Br)c1,nt,nt,5.9,28.5*,12.0
CCC(=O)Nc1ccc2c(c1)C(=O)N(C)C[C@@H](OC)[C@H](C)CN(C(=O)COC)[C@@H](C)CO2,11.4,nt,-23.6,21.1*,-1.7
C=CCn1c(=O)c(C(=O)Nc2ccc(C)cn2)c(O)c2ccccc21,nt,-1.1,-2.5,-1.9,-6.4
CNC(=O)c1cc(OCC(F)(F)F)ccc1OCC(F)(F)F,-4.7,0.7,-2.1,4.8,nt
C[C@H]1CCCCO[C@H](CN(C)S(=O)(=O)c2ccccc2)[C@@H](C)CN([C@@H](C)CO)C(=O)c2cc(NC(=O)CCCN(C)C)ccc2O1,21.6,4.0,-34.2,41.3*,nt
